Converted amounts (≈) assume the structure as drawn. The source made the active and inactive calls. The calls are words filed in the database; no cut-off is given here.
Key:
[1] = Toxicity in mouse assessed as effect on serum chemistry parameters at 100 to 250 mg/kg, po QD for 7 days; assay type: organism-based; conditions: in vivo, 168 h, dose 100-250 mg/kg, time 7 day
[2] = Drug level in mouse fecus at 25 mg/kg, po; conditions: read-out: Drug uptake, in vivo
[3] = Plasma concentration in mouse at 250 mg/kg, po QD for 7 days measured after 24 hrs by LC-MS/MS analysis
[4] = Plasma concentration in mouse at 250 mg/kg, po QD for 5 days measured after 2 hrs by LC-MS/MS analysis
[5] = Toxicity in mouse at 100 mg/kg, po QD for 7 days; assay type: organism-based; conditions: in vivo, 168 h, time 7 day
Cryptosporidium parvum [6] = assay: Antimicrobial activity against nano-luciferase-expressing Cryptosporidium parvum infected in IFN-gamma KO B6.129S7-Ifngtm1Ts/J mouse assessed as log reduction of infection at 15 mg/kg, po QD for 5 days beginning on day 6 post infection relative untreated control; assay type: functional, organism-based; conditions: time 5.0 day
[7] = Plasma concentration in mouse at 100 mg/kg, po QD for 7 days measured after 48 hrs by LC-MS/MS analysis; assay type: ADME, organism-based; conditions: time 7 day
In short: (§1)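 Multiple-dose oral tolerability study in mice at 100 or 250 mg/kg over 7 days. Plasma was taken 2 h after dose 2, before dose 3, 2 h after dose 5, and 24, 48 and 72 h after dose 7. Drug was quantified by LC-MS/MS. Blood and organs were collected after the final dose.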

[8] = Toxicity in mouse assessed as induction of distress at 100 to 250 mg/kg, po; assay type: organism-based; conditions: in vivo, dose 100-250 mg/kg
In short: (§2)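 Escalating single oral doses were given to mice until toxicity signs appeared. Regimens were 100, 150, 200 and 250 mg/kg, and 150, 200, 300, 400 and 600 mg/kg. Escalation was limited by solubility in the dosing solution.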

[9] = AUC in mouse at 10 mg/kg, po; assay type: ADME, organism-based; design: dose 10 mg/kg; conditions: in vivo
[10] = mouse, in vivo, po, 30 mg/kg, 96 h
[11] = Plasma concentration in mouse at 250 mg/kg, po QD for 7 days measured after 72 hrs by LC-MS/MS analysis
[12] = Plasma concentration in mouse at 100 mg/kg, po QD for 7 days measured after 24 hrs by LC-MS/MS analysis; assay type: ADME, organism-based; conditions: time 7 day; in short: as §1
[13] = Plasma concentration in mouse at 100 mg/kg, po QD for 5 days measured after 2 hrs by LC-MS/MS analysis; assay type: ADME, organism-based; conditions: time 5 day; in short: as §1
[14] = Toxicity in mouse assessed as effect on CBC parameters at 100 to 250 mg/kg, po QD for 7 days; assay type: organism-based; conditions: in vivo, 168 h, dose 100-250 mg/kg, time 7 day
[15] = Toxicity in human CRL-8155 cells; assay type: cell-based
HepG2 = assay: Toxicity in human HepG2 cells; assay type: cell-based
[16] = Toxicity in mouse assessed as induction of lack of grooming at 250 mg/kg, po QD for 7 days; assay type: organism-based; conditions: in vivo, 168 h, time 7 day
[17] = Plasma concentration in mouse at 250 mg/kg, po QD for 2 days measured after 2 hrs by LC-MS/MS analysis
Cryptosporidium parvum [18] = assay: Antimicrobial activity against nano-luciferase-expressing Cryptosporidium parvum infected in IFN-gamma KO B6.129S7-Ifngtm1Ts/J mouse assessed as log reduction of infection at 60 mg/kg, po QD for 5 days beginning on day 6 post infection relative untreated control; conditions: time 5 day
[19] = Protein binding in mouse plasma by dialysis method
[20] = Clearance in mouse at 10 mg/kg, po; assay type: ADME, organism-based; conditions: in vivo
[21] = Toxicity in mouse at 100 to 250 mg/kg, po; assay type: organism-based; conditions: in vivo, dose 100-250 mg/kg; in short: as §2
[22] = Plasma concentration in mouse at 100 mg/kg, po QD for 2 days measured after 2 hrs by LC-MS/MS analysis; assay type: ADME, organism-based; conditions: time 2 day; in short: as §1
Cryptosporidium parvum [23] = assay: Antimicrobial activity against nano-luciferase-expressing Cryptosporidium parvum infected in IFN-gamma KO B6.129S7-Ifngtm1Ts/J mouse assessed as log reduction of infection at 30 mg/kg, po QD for 5 days beginning on day 6 post infection relative untreated control; assay type: functional, organism-based; conditions: time 5.0 day
[24] = Plasma concentration in mouse at 100 mg/kg, po QD for 7 days measured after 72 hrs by LC-MS/MS analysis; assay type: ADME, organism-based; conditions: time 7 day; in short: as §1
[25] = Plasma concentration in mouse at 250 mg/kg, po QD for 7 days measured after 48 hrs by LC-MS/MS analysis
[26] = Solubility in pH 6.5 solution; conditions: buffer
[27] = Plasma concentration in mouse at 100 mg/kg, po QD for 3 days measured on pre dose by LC-MS/MS analysis
[28] = molecular target: Proto-oncogene tyrosine-protein kinase Src (Homo sapiens, UniProt P12931); assay: Inhibition of SRC (unknown origin); assay type: ADME
Proto-oncogene tyrosine-protein kinase Src, sequence (P12931 2-536 limits assumed): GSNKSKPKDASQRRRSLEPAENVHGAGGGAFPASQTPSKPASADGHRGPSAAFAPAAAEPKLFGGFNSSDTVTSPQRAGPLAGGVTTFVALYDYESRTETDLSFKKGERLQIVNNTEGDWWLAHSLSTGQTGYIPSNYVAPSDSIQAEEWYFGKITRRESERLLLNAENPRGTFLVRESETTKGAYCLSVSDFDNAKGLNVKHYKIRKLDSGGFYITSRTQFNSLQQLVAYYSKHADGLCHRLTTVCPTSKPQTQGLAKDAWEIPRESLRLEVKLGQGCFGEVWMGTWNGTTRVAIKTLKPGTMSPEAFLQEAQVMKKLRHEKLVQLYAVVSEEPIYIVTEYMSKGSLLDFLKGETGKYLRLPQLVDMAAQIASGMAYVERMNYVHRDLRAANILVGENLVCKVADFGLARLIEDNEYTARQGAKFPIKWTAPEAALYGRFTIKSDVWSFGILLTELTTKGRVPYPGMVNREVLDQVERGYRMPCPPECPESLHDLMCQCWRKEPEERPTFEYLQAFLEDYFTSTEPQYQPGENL

[29] = Toxicity in mouse assessed as effect on organ parameters at 100 to 250 mg/kg, po QD for 7 days by histological analysis; assay type: organism-based; conditions: in vivo, 168 h, dose 100-250 mg/kg, time 7 day
[30] = Solubility in pH 2.0 solution; conditions: buffer
[31] = Toxicity in mouse assessed as induction of lethargy at 250 mg/kg, po QD for 7 days; assay type: organism-based; conditions: in vivo, 168 h, time 7 day
[32] = Inhibition of Cryptosporidium parvum CDPK1 assessed as reduction in ATP consumption using BioSyntide-2 substrate incubated for 90 mins by luciferase reporter gene assay
[33] = Protein binding in human plasma by dialysis method
[34] = Plasma concentration in mouse at 250 mg/kg, po QD for 3 days measured on pre dose by LC-MS/MS analysis
[35] = Toxicity in mouse at 100 to 200 mg/kg, po QD for 7 days; assay type: organism-based; conditions: in vivo, 168 h, dose 100-200 mg/kg, time 7 day
[36] = Toxicity in mouse assessed as induction of distress at 100 to 400 mg/kg, po; assay type: organism-based; conditions: in vivo, dose 100-400 mg/kg
[37] = Toxicity in mouse assessed as effect on CBC parameters by measuring white blood cell counts at 200 mg/kg, po QD for 7 days by histological analysis (reference value: […] +/- […] 10^3/uL); assay type: organism-based; conditions: in vivo, 168 h, time 7 day
[38] = Toxicity in mouse at 100 to 400 mg/kg, po; assay type: organism-based; conditions: in vivo, dose 100-400 mg/kg
[39] = Toxicity in mouse assessed as effect on CBC parameters by measuring lymphocytes counts at 100 mg/kg, po QD for 7 days by histological analysis (reference value: 4060 +/- 1266 ABS/uL); assay type: organism-based; conditions: in vivo, 168 h, time 7 day
[40] = Toxicity in mouse assessed as effect on CBC parameters by measuring white blood cell counts at 100 mg/kg, po QD for 7 days by histological analysis (reference value: […] +/- […] 10^3/uL); assay type: organism-based; conditions: in vivo, 168 h, time 7 day
[41] = Toxicity in mouse assessed as induction of organ abnormalities at 100 to 200 mg/kg, po QD for 7 days by histological analysis; assay type: organism-based; conditions: in vivo, 168 h, dose 100-200 mg/kg, time 7 day
[42] = Toxicity in mouse assessed as effect on CBC parameters by measuring lymphocytes counts at 200 mg/kg, po QD for 7 days by histological analysis (reference value: 4060 +/- 1266 ABS/uL); assay type: organism-based; conditions: in vivo, 168 h, time 7 day
[43] = Cardiotoxicity in rat; assay type: toxicity
[44] = Clearance in mouse at 25 mg/kg, po; assay type: ADME, organism-based; conditions: in vivo
Cryptosporidium parvum [45] = assay: Antimicrobial activity against nano-luciferase-expressing Cryptosporidium parvum infected in IFN-gamma KO B6.129S7-Ifngtm1Ts/J mouse assessed as log reduction of infection at 60 mg/kg, po BID for 5 days beginning on day 6 post infection relative untreated control; assay type: functional; conditions: time 5 day
Cryptosporidium parvum [46] = assay: Antimicrobial activity against nano-luciferase-expressing Cryptosporidium parvum infected in IFN-gamma KO B6.129S7-Ifngtm1Ts/J mouse assessed as log reduction of infection at 60 mg/kg, po QD for 5 days beginning on day 6 post infection relative untreated control; conditions: time 5.0 day
[47] = Toxicity in mouse at 150 to 300 mg/kg, po QD for 7 days; assay type: organism-based; conditions: in vivo, 168 h, dose 150-300 mg/kg, time 7 day
[48] = Toxicity in mouse at 150 to 600 mg/kg, po; assay type: organism-based; conditions: in vivo, dose 150-600 mg/kg; in short: as §2
Cryptosporidium parvum [49] = assay: Antimicrobial activity against nano-luciferase-expressing Cryptosporidium parvum infected in IFN-gamma KO B6.129S7-Ifngtm1Ts/J mouse assessed as log reduction of infection at 30 mg/kg, po BID for 5 days beginning on day 6 post infection relative untreated control; assay type: functional, organism-based; conditions: time 5.0 day
[50] = Toxicity in mouse assessed as effect on serum chemistry parameters at 150 to 300 mg/kg, po QD for 7 days; assay type: organism-based; conditions: in vivo, 168 h, dose 150-300 mg/kg, time 7 day
[51] = mouse, in vivo, po, 30 mg/kg, 168 h
[52] = Toxicity in mouse assessed as induction of distress at 150 to 600 mg/kg, po; assay type: organism-based; conditions: in vivo, dose 150-600 mg/kg; in short: as §2
[53] = Toxicity in mouse assessed as effect on CBC parameters at 150 to 300 mg/kg, po QD for 7 days; assay type: organism-based; conditions: in vivo, 168 h, dose 150-300 mg/kg, time 7 day
[54] = Toxicity in mouse assessed as effect on organ parameters at 150 to 300 mg/kg, po QD for 7 days by histological analysis; assay type: organism-based; conditions: in vivo, 168 h, dose 150-300 mg/kg, time 7 day
[55] = AUC in mouse at 25 mg/kg, po; assay type: ADME, organism-based; design: dose 25 mg/kg; conditions: in vivo
Cryptosporidium parvum [56] = assay: Antimicrobial activity against nano-luciferase-expressing Cryptosporidium parvum infected in IFN-gamma KO B6.129S7-Ifngtm1Ts/J mouse assessed as log reduction of infection at 120 mg/kg, po QD for 5 days beginning on day 6 post infection relative untreated control; assay type: functional, organism-based; conditions: time 5.0 day
Cryptosporidium parvum [57] = assay: Antimicrobial activity against nano-luciferase-expressing Cryptosporidium parvum infected in IFN-gamma KO B6.129S7-Ifngtm1Ts/J mouse assessed as log reduction of infection at 5 mg/kg, po BID for 5 days beginning on day 6 post infection relative untreated control; assay type: functional, organism-based; conditions: time 5.0 day
Cryptosporidium parvum [58] = assay: Antimicrobial activity against nano-luciferase-expressing Cryptosporidium parvum infected in IFN-gamma KO B6.129S7-Ifngtm1Ts/J mouse assessed as log reduction of infection at 15 mg/kg, po BID for 5 days beginning on day 6 post infection relative untreated control; assay type: functional, organism-based; conditions: time 5.0 day

## CC(C)(C)n1nc(-c2ccc3cc(OC4CC4)ccc3c2)c(C(N)=O)c1N
[1]
  Activity: Non-Toxic
[2]
  concentration: 0.42 µM
[3]
  concentration at 168 h: 24.6 µM
[4]
  concentration at 120 h: 72.2 µM
[5]
  Activity: Non-Toxic
Cryptosporidium parvum [6]
  Activity: inactive
[7]
  concentration at 168 h: 4.8 µM
[8]
  Activity: Non-Toxic
[9]
  AUC: 9098 µmol·min/L
[10]
  Cmax: 28.8 µM
[11]
  concentration at 168 h: 0.7 µM
[12]
  concentration at 168 h: 26.4 µM
[13]
  concentration at 120 h: 49.2 µM
[14]
  Activity: Non-Toxic
[15]
  Activity: Non-Toxic
HepG2
  Activity: Non-Toxic
[16]
  Activity: Toxic
[17]
  concentration at 48 h: 40.1 µM
Cryptosporidium parvum [18]
  FC: 3.52
[19]
  PPB: 95%
[20]
  CL/F: 0.5 mL/min
[21]
  Activity: Non-Toxic
[22]
  concentration at 48 h: 36.6 µM
Cryptosporidium parvum [23]
  Activity: Active
[24]
  concentration at 168 h: 0.3 µM
[25]
  concentration at 168 h: 2.3 µM
[26]
  solubility: 65 µM (≈ 23.7 µg/mL)
[27]
  concentration at 72 h: 19.9 µM
[28]
  IC50: > 10000 nM
[29]
  Activity: Non-Toxic
[30]
  solubility: 83 µM (≈ 30.2 µg/mL)
[31]
  Activity: Toxic
[32]
  IC50: 4.3 nM
[33]
  PPB: 82%
[34]
  concentration at 72 h: 36.1 µM

## CC(C)(CO)Cn1nc(-c2ccc3cc(OC4CC4)ccc3c2)c(C(N)=O)c1N
[35]
  Activity: Non-Toxic
[36]
  Activity: Non-Toxic
[37]
  Activity: 1.5 10^3 /uL
[38]
  Activity: Non-Toxic
[15]
  Activity: Non-Toxic
HepG2
  Activity: Non-Toxic
[39]
  Activity: 1194 abs/uL
[40]
  Activity: 1.5 10^3 /uL
[41]
  Activity: Non-Toxic
[42]
  Activity: 1301 abs/uL

## CCOc1ccc2cc(-c3nn(C(C)(C)C)c(N)c3C(N)=O)cnc2c1
[43]
  Activity: Toxic

## CCOc1ccc2cc(-c3nn(C(C)(C)CCO)c(N)c3C(N)=O)ccc2c1
[44]
  CL/F: 11.1 mL/min
Cryptosporidium parvum [45]
  log reduction: 3.37
Cryptosporidium parvum [46]
  Activity: inactive
[47]
  Activity: Non-Toxic
[48]
  Activity: Non-Toxic
Cryptosporidium parvum [49]
  Activity: Active
[50]
  Activity: Non-Toxic
[51]
  Cmax: 0.51 µM
[15]
  Activity: Non-Toxic
HepG2
  Activity: Non-Toxic
[52]
  Activity: Non-Toxic
[19]
  PPB: 94%
[53]
  Activity: Non-Toxic
[54]
  Activity: Non-Toxic
[55]
  AUC: 144.5 µmol·min/L
[28]
  IC50: > 10000 nM
Cryptosporidium parvum [56]
  Activity: Active
Cryptosporidium parvum [57]
  Activity: inactive
[32]
  IC50: 2.5 nM
Cryptosporidium parvum [58]
  Activity: inactive
[33]
  PPB: 99%
